Source: paper PMC4734651 (MedChemComm, 2014)

What follows are compounds tested against TrkA (Homo sapiens, UniProt P04629) (assay: TrkA biochemical screening assay). Settings: 39 compared with 26.
Procedure, shortened: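 5FAM-tagged TrkA peptide (1.5 μM final) and ATP (190 μM final) then added. Run to 10–20% conversion in no-inhibitor wells; no-enzyme blanks. Product/substrate peaks separated on chip; percent inhibition calculated.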

Chain of TrkA (P04629 33-796): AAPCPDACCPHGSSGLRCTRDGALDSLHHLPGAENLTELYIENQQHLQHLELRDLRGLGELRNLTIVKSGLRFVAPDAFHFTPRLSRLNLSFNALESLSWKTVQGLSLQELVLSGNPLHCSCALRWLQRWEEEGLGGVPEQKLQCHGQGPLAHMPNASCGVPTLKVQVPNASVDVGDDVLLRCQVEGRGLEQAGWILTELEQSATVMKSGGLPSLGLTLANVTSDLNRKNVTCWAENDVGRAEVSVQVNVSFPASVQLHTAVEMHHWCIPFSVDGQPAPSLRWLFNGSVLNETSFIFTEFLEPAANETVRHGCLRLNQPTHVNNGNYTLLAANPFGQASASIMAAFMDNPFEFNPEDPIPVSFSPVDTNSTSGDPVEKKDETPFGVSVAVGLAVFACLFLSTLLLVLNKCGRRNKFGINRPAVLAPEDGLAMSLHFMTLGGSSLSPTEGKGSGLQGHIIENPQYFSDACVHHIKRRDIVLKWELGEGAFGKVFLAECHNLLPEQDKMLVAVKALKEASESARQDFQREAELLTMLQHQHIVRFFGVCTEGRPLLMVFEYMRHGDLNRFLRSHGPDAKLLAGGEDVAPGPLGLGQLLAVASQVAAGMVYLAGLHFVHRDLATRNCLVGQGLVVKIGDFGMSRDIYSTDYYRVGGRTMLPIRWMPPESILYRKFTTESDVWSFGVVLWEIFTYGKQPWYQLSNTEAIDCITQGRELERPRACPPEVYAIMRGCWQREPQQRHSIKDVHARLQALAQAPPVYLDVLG

Row | increase in TrkA inhibition in comparison to 26 | SMILES
1 | ~ 5 fold | Cn1cc(-c2cncc(-c3ccc(NC(=O)Nc4cc(C(C)(C)C)on4)cc3)n2)cn1 [Compound 39]

Same assay, conditions: chlorine at A-region derivatized, compared with 1a

Row | TrkA affinity increase relative to compound 1a | SMILES
2 | > 1000 times | COc1ccc(-c2cncc(Oc3cccc(NC(=O)Nc4cc(C(C)(C)C)on4)c3)n2)cc1 [Compound 9]
3 | > 1000 times | CC(C)(C)c1cc(NC(=O)Nc2cccc(Oc3cncc(-c4ccsc4)n3)c2)no1 [Compound 15]
4 | > 1000 times | CC(C)(C)c1cc(NC(=O)Nc2cccc(Oc3cncc(-c4ccc(S(C)(=O)=O)cc4)n3)c2)no1 [Compound 20]
5 | > 1000 times | Cn1cc(-c2cncc(Oc3cccc(NC(=O)Nc4cc(C(C)(C)C)on4)c3)n2)cn1 [Compound 26]
6 | > 1000 times | CC(C)(C)c1cc(NC(=O)Nc2cccc(Oc3cncc(-c4ccc(F)cc4)n3)c2)no1 [Compound 36]

Same assay, conditions: qualitative statement

Row | TrkA activity (in words) | SMILES
7 | not strongly active | CC(C)(C)c1cc(NC(=O)Nc2cccc(Oc3cncc(Cl)n3)c2)no1 [Compound 1a]
8 | relatively inactive | CC(C)(C)c1ccc(NC(=O)Nc2cccc(Oc3cncc(-c4ccsc4)n3)c2)cc1 [Compound 13]
9 | relatively inactive | CC(C)(C)c1cc(NC(=O)Nc2cccc(Oc3cncc(-c4ccsc4)n3)c2)on1 [Compound 14]
10 | relatively inactive | Cn1nc(C(C)(C)C)cc1NC(=O)Nc1cccc(Oc2cncc(-c3ccsc3)n2)c1 [Compound 16]

Row | SMILES | TrkA activity (in words)
11 | Cn1cc(-c2cncc(-c3ccc(NC(=O)Nc4cc(C(C)(C)C)on4)cc3)n2)cn1 [Compound 39] | far more potent than their ether linked counterparts
12 | Cn1cc(-c2cncc(-c3ccc(NC(=O)Nc4cc(C(C)(C)C)nn4C)cc3)n2)cn1 [Compound 40] | far more potent than their ether linked counterparts

Same assay, conditions: read-out: %TrkA inhibition, 20 μM

Row | inhibition at 20 µM | SMILES
13 | 41.4 ± 3.3% | CC(C)(C)c1cc(NC(=O)Nc2ccc(-c3cncc(Cl)n3)cc2)no1 [Compound 38]
14 | 96.1 ± 2.3% | Cn1cc(-c2cncc(-c3ccc(NC(=O)Nc4cc(C(C)(C)C)on4)cc3)n2)cn1 [Compound 39]
